# High-throughput results deposited in PubChem by The Scripps Research Institute Molecular Screening Center.
# The list is not random: actives were taken first. Their share in the collection is about 1.9%.
# ARFGAP1 inhibitor = inhibitors of rat ARFGAP1; Q62848; Arfgap1-stimulated ARF1 GTP hydrolysis, GDP FP detection; inhibition, % at 16.5 µM; 360,000 compounds, 0.26% hits;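 active = inhibition above a per-plate limit, mean inhibition of low control wells plus 3 SD, cut at about 25% in these data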;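 note: 0% = DMSO wells with enzyme and 100% = wells lacking Arfgap1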
#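 system = rat Arfgap1 catalytic domain, aa 1-136 | technique = FP, GDP Alexa 633 tracer displaced from anti-GDP antibody, 620/688 nm | compound = one concentration, 16.5 µM, DMSO 1.26% | medium = HEPES-based buffer, pH 7.5 | timing = compound-enzyme preincubation 20 min, reaction 120 min, detection 60 min, 25 °C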
# ASAP1 GAP inh = inhibitors of human ASAP1 ArfGAP activity. Q9ULH1. ASAP1-stimulated ARF1 GTP hydrolysis, GDP FP detection. inhibition, % at 16.5 µM. 360,000 compounds, 0.19% hits. AID 624377; in the data active = inhibition above about 25%;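 note: 0% = vehicle with enzyme and substrate and 100% = no enzyme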
# PLCb3 inh = inhibitors of human phospholipase C beta3; Purified PLC-beta3, fluorogenic substrate, fluorescence; 370,000 compounds, 0.18% hits; inhibition, % at 12.2 µM; in the data active = inhibition above about 11%;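 note: 0% = median of compound wells on plate and 100% = full blocker control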
# HGIII-sPLA2 inh = Inhibits HGIII-sPLA2 liposome hydrolysis, primary screen; Q9NZ20; QFRET BODIPY PC-A2 liposome hydrolysis, fluorescence; inhibition, % at 12.2 µM; 370,000 compounds, 0.56% hits;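 active = inhibition above mean plus 3 SD of compounds lying within the high and low control bounds, cut at about 19% in these data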;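 note: 0% = median of test compound wells and 100% = no enzyme DMSO wells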
# PLCg1 inh = PLC-gamma1 (human) inhibition, primary screen; purified PLC-gamma1, fluorogenic substrate, fluorescence; P19174; AID 720700; inhibition, % at 12.2 µM; 370,000 compounds, 0.84% hits; in the data active = inhibition above about 9.5%
# Target sequence (P19174 whole entry, looked up): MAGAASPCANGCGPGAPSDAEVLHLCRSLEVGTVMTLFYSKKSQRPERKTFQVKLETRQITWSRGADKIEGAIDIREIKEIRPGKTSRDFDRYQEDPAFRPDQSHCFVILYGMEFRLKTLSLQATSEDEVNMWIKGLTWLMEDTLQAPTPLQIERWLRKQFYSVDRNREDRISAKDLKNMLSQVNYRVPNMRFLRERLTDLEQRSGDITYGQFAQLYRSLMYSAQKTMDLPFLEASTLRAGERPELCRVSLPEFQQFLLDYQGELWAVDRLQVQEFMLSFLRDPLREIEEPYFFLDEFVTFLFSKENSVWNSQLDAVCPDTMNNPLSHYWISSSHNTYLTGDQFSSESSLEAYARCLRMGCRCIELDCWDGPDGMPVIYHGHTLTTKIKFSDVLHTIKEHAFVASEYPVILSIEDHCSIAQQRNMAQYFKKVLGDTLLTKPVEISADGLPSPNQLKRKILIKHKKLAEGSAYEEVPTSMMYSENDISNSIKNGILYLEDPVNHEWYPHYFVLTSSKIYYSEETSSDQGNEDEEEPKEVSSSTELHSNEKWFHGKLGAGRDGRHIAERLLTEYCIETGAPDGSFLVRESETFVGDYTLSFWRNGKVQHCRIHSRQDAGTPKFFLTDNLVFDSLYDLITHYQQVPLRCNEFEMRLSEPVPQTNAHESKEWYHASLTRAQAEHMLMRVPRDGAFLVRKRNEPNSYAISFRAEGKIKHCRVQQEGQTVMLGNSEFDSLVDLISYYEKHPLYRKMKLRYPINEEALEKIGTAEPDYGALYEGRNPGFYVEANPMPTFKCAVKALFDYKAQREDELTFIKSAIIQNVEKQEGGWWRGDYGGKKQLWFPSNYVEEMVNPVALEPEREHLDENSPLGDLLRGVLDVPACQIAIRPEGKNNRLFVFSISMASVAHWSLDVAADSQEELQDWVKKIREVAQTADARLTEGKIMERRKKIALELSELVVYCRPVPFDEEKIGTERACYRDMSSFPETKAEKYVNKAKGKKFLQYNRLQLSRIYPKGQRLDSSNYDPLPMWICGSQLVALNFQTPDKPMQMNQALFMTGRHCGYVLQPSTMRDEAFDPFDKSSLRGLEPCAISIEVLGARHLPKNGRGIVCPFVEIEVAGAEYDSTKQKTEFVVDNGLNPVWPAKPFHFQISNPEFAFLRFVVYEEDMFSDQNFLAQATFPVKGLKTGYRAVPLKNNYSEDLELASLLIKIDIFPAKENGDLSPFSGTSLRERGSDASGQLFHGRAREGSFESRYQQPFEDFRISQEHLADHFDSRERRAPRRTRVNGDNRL
# Numbers without * were called inactive; nt = no result shown.
SMILES,ARFGAP1 inhibitor,ASAP1 GAP inh,PLCb3 inh,HGIII-sPLA2 inh,PLCg1 inh
COc1ccc2c(c(-c3ccccc3)cn2C)c1-c1ccccc1,nt,nt,-9,10,-4
O=C(OCc1ccccc1)N(CCCCN(CCCNCc1ccccc1)C(=O)OCc1ccccc1)CCCNCc1ccccc1,-3,7,4,-27,10.0*
O=C(Cn1nc(C(F)(F)F)c2c1CCCCC2)N1CCOCC1,-1,2,-1,-1,-1
CC(=O)Nc1ccc(C=NNc2ccc(S(=O)(=O)Nc3ccccc3C(=O)O)cc2[N+](=O)[O-])cc1,12,16,2,-20,11*
Cn1c(/C=N/Nc2nc3ccccc3[nH]2)nc2ccccc21,8,12,-58,49*,-28
COc1cccc(S(=O)(=O)Nc2ccc(C(O)(C(F)(F)F)C(F)(F)F)cc2)c1,5,-2,-2,-35,6
COc1ccc(CN(C)CCc2ccccn2)cc1OC,1,-7,13*,12,11*
C=CCN1CCN(C(=O)c2cc3c(s2)CCC(CC)C3)CC1 (stereo not given),2,5,1,6,9.7*
COC(=O)[C@]12C=CCN1[C@@H](c1ccc(OC)c(OC)c1)c1c(c3ccccc3n1S(=O)(=O)c1ccc(C)cc1)C2,nt,nt,-30,2,-23
O=C(O)Cc1c[nH]c2cccc(O)c12,6,-3,10,3,25*
O=C(O)c1ccc(C=Nn2c(-c3ccc(F)cc3)n[nH]c2=S)cc1,nt,nt,-4,6,2
O=C(O)C1Nc2c(O)cc(Cl)c([N+](=O)[O-])c2C2C=CCC12 (stereo not given),-4,22,7,19,31*
COc1cccc(C(C#N)N2N=C(C)CC2(C)C)c1O (stereo not given),-4,10,-3,0,12*
CC(C)CCNC(=O)C1CCN(c2cncnc2)CC1,nt,nt,-9,0,-7
CC(=O)N1CCN(c2ccc(S(=O)(=O)N3CCOCC3)cc2[N+](=O)[O-])CC1,2,8,10,8,10.0*
O=C1C=CC2=C3c4cc(O)c(O)cc4CC3(O)COC2=C1O (stereo not given),11,-1,6,-8,16*
CC(=O)c1ccc2c(c1)C1C=CCC1C(C(=O)O)N2 (stereo not given),-8,-11,-9,-11,12*
COc1cccc(CNC(=O)COC(=O)c2c(NC(C)=O)sc(C)c2C)c1,5,-3,2,-6,2
CC[n+]1c(/C=C/Nc2ccccc2)sc2ccccc21,24,17,1,2,0
Cn1c(=O)n(Cc2ccccc2)c(=O)c2c1nc1n2CCCN1Cc1ccccc1,-4,7,0,7,11*
CC(=O)c1sc(Nc2ccccn2)nc1C,26*,6,-19,-1,-14
COC(=O)[C@H](CC(C)C)N(Cc1cn(Cc2ccc(C)cc2)nn1)S(=O)(=O)c1ccc(F)cc1Br,nt,nt,4,-7,4
Cc1ccc(Cl)cc1N1CCN(C(=O)CCCn2c(=O)c3cccn3c3cccnc32)CC1,1,0,-6,1,10*
C=CCN1C(=O)[C@@H](CC(=O)NCCCN2CCCC2=O)[C@]2(C(=O)OC)CCCCC=C12,nt,nt,3,9,-1
CC(=O)Nc1sc(C)c(C)c1C(=O)OCC(=O)NCc1ccc(Cl)cc1,2,1,-4,4,12*
SMILES,ARFGAP1 inhibitor,ASAP1 GAP inh,PLCb3 inh,HGIII-sPLA2 inh,PLCg1 inh
CN(C(=O)c1cn(C)c2ccccc12)c1ccc(Oc2cccnc2)cc1,6,-11,-2,-1,0
CCN1/C(=C/C=C/C=C/C=C/c2sc3ccccc3[n+]2CC)Sc2ccccc21,32*,-2,-11,13,-4
COc1ccc(OC)c(C(=O)c2c(C)oc3cc([N+](=O)[O-])c(O)c([N+](=O)[O-])c23)c1,-5,0,-3,-15,5
Cc1ccc(C2(c3ccc(C)cc3)CC2C(=O)Nc2ccc([N+](=O)[O-])cc2O)cc1 (stereo not given),-6,3,12*,-6,9
Cc1ccc(CNC(=O)CCCc2ccccc2)cc1,-6,-3,-8,-8,1
O=C(c1ccncc1)N1CCC(Oc2cccnc2)CC1,nt,nt,5,6,0
Cc1ccc(C(=O)NCCN2C3=NC[C@H](Cc4ccc(O)cc4)N3C[C@H]2Cc2ccc(O)cc2)cc1Br,11,-1,7,-10,10*
Cc1ccc(C2CC2C(=O)NNC(=S)Nc2cccc(C)c2)cc1 (stereo not given),0,-2,1,19,-2
COc1ccc(CN2CCN(c3ncccn3)CC2)c(OC)c1,6,0,2,4,0
CCC1CCC/C1=N\NC(=O)c1ccccc1C (stereo not given),-5,-9,7,-3,10*
CCOC(=O)c1cc(-c2ccccc2)nn1CC1CC(c2cccc([N+](=O)[O-])c2)=NO1 (stereo not given),-7,25,9,4,-3
COc1ccc(-n2cnc3ccccc32)cc1,2,6,4,1,4
Cc1cccc2cc(CN(CC3CCCO3)C(=O)NC3CCCCC3)c(=O)[nH]c12 (stereo not given),3,6,2,3,9.7*
Cc1ccc(C)c(NS(=O)(=O)c2cc(C(=O)NCCSC3CCCCC3)ccc2C)c1,-4,-4,2,-41,14*
COc1ccc(N2CCN(CCCNC(=O)CCc3ccc(F)cc3)CC2)cc1,nt,nt,2,5,1
CC(NC(=O)CNC(=S)N(Cc1ccccc1)Cc1cccnc1)c1ccccc1 (stereo not given),-5,13,-3,-1,1
O=C(CNC(=O)c1ccccc1)NCC(=O)OCC(=O)c1ccc(F)cc1,-6,-3,3,3,2
CCOc1ccccc1C(=O)N(Cc1cccs1)C1CCS(=O)(=O)C1 (stereo not given),-7,-10,4,2,2
CCCCNC(=O)/C=C1\Sc2ccccc2NC1=O,-7,11,-43,-4,-40
O=[N+]([O-])c1ccc(Cl)c2c1C1C=CCC1C(c1ccccn1)N2 (stereo not given),-10,6,-5,-7,-1
C[C@@]12C(=O)N(CC3CCCO3)CC(=O)N1[C@H]1c3cc(Cl)ccc3OC[C@@H]1[C@@H]2c1ccccc1 (stereo not given in full),9,9,1,-9,10*
O=C(NC(=S)Nc1ccc(S(=O)(=O)Nc2nccs2)cc1)c1ccccc1,-8,-6,1,-17,6
